PostGolgi yeast = phenotypic screen on post-Golgi transport, primary screen; post-Golgi transport phenotypic cell assay; inhibition, % at 10 µM; AID 739, 2007; 98,000 compounds, 0.9% hits;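 further: yeast cells grown in 1536-well plates; yeast grown about 18 h at 30C before absorbance read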
tolC growth inh = growth inhibitors of E. coli tolC mutant, primary screen, strain BW25113 ΔtolC::kan, 384-well; OD615; growth inhibition, % at 10 µM (by protocol); 65,000 compounds, 2.2% hits; AID 573, 2007;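 active means growth inhibition at or above a cutoff equal to the mean over every tested compound plus 3 SD, cut at about 60% in these data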;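 further: growth measured after 20 h incubation at 37 °C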
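Test system: E. coli BW25113 ΔtolC::kan bacteria; incubation: 37 °C, 20 h exposure; medium: LB broth supplemented with 50 µg/mL kanamycin; read-out basis: percent growth inhibition; signal: A615 absorbance measurement; compound: 10 µM final, single dose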
PostGolgi ctrl = growth inhibition of yeast control strain, primary screen, counter-screen for post-Golgi transport modulator project | efflux-deficient yeast background strain, growth absorbance A615, 16 h | inhibition, % at 10 µM | 98,000 compounds, 5% hits | AID 738, 2007
PTK2B oligo ant = antagonists of Pyk2 self-association, primary screen, Q293 cells, FERM NanoBiT luminescence, HTS; stronger effect = lower value; z-score (the deposit names both 25 µM and 10 µM); 99,000 compounds, 0.83% hits;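 active means Z-score of -3 or lower, scaled per plate to the spread of control and sample wells; inactive means z-score above -3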;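 further: negative z-score means lost luminescence so less FERM oligomerization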
Calb biofilm kill = clotrimazole potentiators killing Candida biofilms, primary screen, with clotrimazole, Alamar Blue. AID 834, 2007. 85,000 compounds, 0.14% hits. C. albicans biofilm + clotrimazole. inhibition, % at 6 µM;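 active means inhibition above 20%; inactive means inhibition below 20%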;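 further: preformed 24 hr biofilms exposed to compound for 48 hr; 0% = biofilm without compound and 100% = blank killed by clotrimazole plus chlorhexidine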
FAK blocker = FAK kinase inhibitors, primary screen, biochemical. Focal adhesion kinase 1 (Homo sapiens), Q05397. biochemical FAK kinase activity assay. inhibition, %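 (tested at 7 µM)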. 97,000 compounds, 0.84% hits. AID 727, 2007; in the data active means inhibition above about 19%;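 further: 0% = DMSO and 100% = reference compound high control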
An asterisk follows results filed as active; x = not tested or not shown. Sampled rows, rich in hits. Any-hit rate of the full collection: about 6.9%. Unless noted, no stated cut-off is given here; in the data, active means inhibition above about 30%; inactive means the rest.

SMILES	PostGolgi yeast	tolC growth inh	PostGolgi ctrl	PTK2B oligo ant	Calb biofilm kill	FAK blocker
Cc1ccc(S(=O)(=O)Nc2nc(C)c(NC(=O)Nc3ccc(Cl)cc3Cl)s2)cc1	5.2	x	41.2*	-0.3	x	-10.7
O=C(CC1CCCCC1)c1c(O)c2ccccc2oc1=O	0.0	100.0*	8.8	0.23	7.8	-2.1
O=[N+]([O-])c1cccnc1NCCNc1ncc(C(F)(F)F)cc1Cl	5.5	x	34.7*	-1.41	x	1.9
COc1ccc(C(=O)NC2CCCCC2)cc1S(=O)(=O)N1CCCC1	-10.6	-9.6	3.5	1.24	5.0	1.8
CC1=NN(C(N)=S)C(=O)C1N=Nc1ccccc1C (centres undefined)	8.5	x	30.4*	-0.78	10.0	-2.3
CCOC(=O)CSc1nnc(CNc2ccc(Cl)cc2)n1-c1ccccc1	59.7*	2.0	49.8*	-0.48	7.1	x
CC(C(=O)O)c1cccc(C(=O)c2ccccc2)c1 (centres undefined)	3.7	-13.3	4.5	x	4.2	x
CCCN1Cc2cccc(C(=O)Nc3ccc4c(c3)OCO4)c2C1=O	4.9	1.2	8.0	-1.32	6.6	x
N/C(Cc1ccc([N+](=O)[O-])cc1)=N\OC(=O)c1ccc2ccccc2c1	12.5	x	71.5*	3.52	-1.8	1.4
Cn1c2ccccc2c2nnc(SCN3C(=O)c4ccccc4C3=O)nc21	x	-11.4	x	x	-0.1	x
CNc1nc(SCc2ccc(C)cc2)nc2c1CCCC2	10.1	x	33.3*	-0.66	x	-1.1
COc1ccc(Cn2nnnc2C(c2ccccc2)N2CCN(C3CCCC3)CC2)cc1 (centres undefined)	-6.3	-2.2	2.5	0.16	0.7	x
CCn1cc(C(=O)NC2CCC(C)CC2)c(=O)c2cc(S(=O)(=O)N3CCCCC3)ccc21 (centres undefined)	-11.1	57.2	11.0	x	2.6	1.4
COc1ccc(-n2nc(C(=O)N3CCN(c4ccc(F)cc4)CC3)c3ccccc3c2=O)c(OC)c1	-3.1	0.0	8.0	-2.31	9.4	x
O=c1cc2c(nn1Cc1ccc(Cl)cc1)-c1ccccc1CC2	-3.4	x	47.6*	0.3	-1.4	-3.1
CSc1cc(/C=N/O)c(SC)s1	26.7	0.0	13.8	0.04	x	7.0
Cc1cc(C)c(S(=O)(=O)c2ccccc2C)c(Cl)n1	17.1	x	2.3	0.14	x	6.8
N#CCSc1nnc(COc2cccc3ccccc23)n1-c1cccc(Cl)c1	-9.8	8.5	53.6*	-0.86	x	4.6
CC(C)COC(=O)n1c(=O)oc2cc(S(=O)(=O)N3CCCCC3)ccc21	-6.2	7.9	17.1	-3.45*	3.5	3.1
CC(=O)Nc1cccc(NC(=O)CSc2ncc(-c3ccc(Cl)cc3)n2Cc2ccco2)c1	-3.6	94.2*	36.7*	-3.72*	11.6	-2.9
Brc1ccc(-c2ncc(-c3ccccc3)cn2)cc1	-1.2	x	24.1	0.12	-1.0	-0.9
N#C/C(=C\c1ccc(Sc2nc3ccccc3[nH]2)o1)c1ccccc1	-9.3	x	54.1*	-2.35	1.2	-2.4
CCOC(=O)c1c(C)n(C)c2ccc(OC)c(NC(=O)CN3CCCCC3)c12	7.7	14.0	5.1	0.18	6.0	-11.7
Cc1ccc2cc(CN(Cc3ccc4c(c3)OCO4)Cc3nnnn3Cc3ccco3)c(=O)[nH]c2c1	11.0	22.4	30.3*	0.58	2.3	5.1
O=C(Nc1ccc(Cl)c(Cl)c1)N1CC=CCC1	-12.1	24.4	8.6	1.5	10.0	x
CCOc1ccccc1OCC(=O)Nc1ccc(S(=O)(=O)Nc2ncccn2)cc1	x	-2.7	x	1.4	2.5	0.9
COc1cccc(N2CC(C(=O)NC3CCCCC3)CC2=O)c1 (centres undefined)	2.4	-4.4	1.6	-0.15	0.9	x
CCn1cc([N+](=O)[O-])c(C(=O)Nc2ccc3c(c2)OCCO3)n1	-10.4	x	33.4*	0.01	x	-5.5
O=C(O)c1ccc(S(=O)(=O)Cc2ccccc2)cc1	4.0	-4.0	10.8	0.36	5.5	2.4

Screens from PubChem BioAssay.
